# Source: ChEMBL document CHEMBL2176946, “An anthraquinone scaffold for putative, two-face Bim BH3 α-helix mimic” (J Med Chem, 2012)
# Activity calls are given as the source filed them. The calls are words filed in the database; no cut-off is given here.
# Columns and labels:
# [1] = target: T1, Induced myeloid leukemia cell differentiation protein Mcl-1 (Homo sapiens, UniProt Q07820); test: Binding affinity to Mcl-1 after 30 mins by florescence polarization assay
# Outline: (§1)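 Fluorescence polarization binding assay against Mcl-1 and Bcl-2 proteins.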
# [2] = target: Apoptosis regulator Bcl-2 (Homo sapiens, UniProt P10415); test: Binding affinity to Bcl-2 after 30 mins by florescence polarization assay; outline: as §1
# Chain of Apoptosis regulator Bcl-2 (P10415 whole entry): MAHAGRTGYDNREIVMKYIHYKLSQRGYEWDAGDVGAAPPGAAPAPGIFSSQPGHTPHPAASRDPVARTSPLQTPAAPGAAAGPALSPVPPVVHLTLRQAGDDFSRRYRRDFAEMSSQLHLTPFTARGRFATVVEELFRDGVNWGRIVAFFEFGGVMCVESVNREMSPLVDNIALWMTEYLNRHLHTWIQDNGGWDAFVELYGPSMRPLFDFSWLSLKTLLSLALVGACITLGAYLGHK
# [3] = test system: MCF7; test: Induction of necrosis in human MCF7 cells at 10 uM after 12 to 24 hrs by Annexin V-FITC/PI staining based flow cytometry; format: functional, cell-based
# [4] = test system: U-937; test: Cytotoxicity against human U937 cells by MTT assay; format: functional, cell-based
# [5] = test system: Nucleic Acid; test: Induction of DNA damage in Escherichia coli pBR322 at 100 uM after 2 hrs by agarose gel electrophoresis; format: functional
# [6] = test system: MCF7; test: Cytotoxicity against human MCF7 cells by MTT assay; format: functional, cell-based
# [7] = target: T1, Induced myeloid leukemia cell differentiation protein Mcl-1; test: Binding affinity to Mcl-1 in ABT737-resistant human Nalm-6 cells assessed as disruption of Mcl-1/Bak at 5 uM after 12 to 24 hrs by coimmunoprecipitation assay; format: cell-based
# Outline: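 Nalm-6 cells (ABT737-resistant) incubated with 5 μM compound for 12 or 24 h. Total cell lysates immunoprecipitated with anti-Bcl-2 or anti-Mcl-1 antibody. Precipitates and lysates resolved by SDS-PAGE and Western blotted with anti-Bcl-2, anti-Bax, anti-Mcl-1 and anti-Bak antibodies.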
# [8] = Cytotoxicity against human NCI-H1688 cells by MTT assay; format: functional, cell-based
# [9] = test system: MCF7; test: Induction of apoptosis in human MCF7 cells at 10 uM after 12 to 24 hrs by Annexin V-FITC/PI staining based flow cytometry; format: functional, cell-based
# [10] = test system: SMMC-7721; test: Cytotoxicity against human SMMC7721 cells by MTT assay; format: functional, cell-based
# [11] = test system: MCF7; test: Cytotoxicity against human MCF7 cells transfected with Bax/Bak shRNA assessed as cell viability after 48 hrs by MTT assay; format: functional, cell-based
# Outline: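 MCF-7 cells transfected with nonspecific shRNA or Bax/Bak shRNA, treated 48 h with graded doses of compound. Viability read by MTT assay.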
# [12] = test system: K562; test: Cytotoxicity against human K562 cells by MTT assay; format: functional, cell-based
# [13] = test system: HeLa; test: Cytotoxicity against human HeLa cells by MTT assay; format: functional, cell-based
# [14] = test system: HEK293; test: Cytotoxicity against human HEK293 cells by MTT assay; format: cell-based
# T1 sequence (Q07820 whole entry): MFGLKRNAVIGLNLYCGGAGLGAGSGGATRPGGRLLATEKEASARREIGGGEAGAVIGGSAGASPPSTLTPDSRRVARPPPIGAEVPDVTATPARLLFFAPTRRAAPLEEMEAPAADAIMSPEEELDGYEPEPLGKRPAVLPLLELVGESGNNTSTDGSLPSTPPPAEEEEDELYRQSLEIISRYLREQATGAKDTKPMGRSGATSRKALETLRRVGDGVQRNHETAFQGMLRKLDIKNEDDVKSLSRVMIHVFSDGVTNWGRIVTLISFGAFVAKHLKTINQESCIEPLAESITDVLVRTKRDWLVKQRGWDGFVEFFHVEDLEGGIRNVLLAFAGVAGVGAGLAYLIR
Ki [1] [nM],Ki [2] [nM],SMILES,also measured
2270,1700,O=C1c2ccccc2C(=O)c2c(O)cc(O)cc21 [XANTHOPURPURIN],–
107,132,O=C1c2ccc(Br)cc2C(=O)c2cc(O)c(O)cc21,–
56,87,O=C1c2ccc(Sc3ccc(Br)cc3)cc2C(=O)c2cc(O)c(O)cc21,–
13,24,CC(C)c1ccc(Sc2ccc3c(c2)C(=O)c2cc(O)c(O)cc2C3=O)cc1,Activity [3]: inactive; IC50 [4]: 4060 nM; Activity [5]: inactive; IC50 [6]: 6120 nM; Activity [7]: Active; IC50 [8]: 4370 nM; Activity [9]: Active; IC50 [10]: 6850 nM; Activity [11]: inactive; IC50 [12]: 3250 nM; IC50 [13]: 5240 nM; IC50 [14]: 50300 nM

# The remaining lines, values behind:
SMILES,Ki [1] [nM],Ki [2] [nM],also measured
O=C1c2ccc(Sc3ccccc3)cc2C(=O)c2cc(O)c(O)cc21,53,71,–
O=C1c2ccccc2C(=O)c2c1cc(O)c(O)c2O,270,583,–
Cc1ccc(Sc2ccc3c(c2)C(=O)c2cc(O)c(O)cc2C3=O)cc1,38,44,–
O=C1c2ccccc2C(=O)c2c1ccc(O)c2O [ATHRAQUINONES A],1620,1150,–
O=C1c2ccccc2C(=O)c2cc(O)c(O)cc21,312,420,–
